Experimental data reported in the array DNA melting data of Ke et al. (doi:10.1101/2024.01.08.574731).

Tests used:
[1] = melting temperature; fluorescence melt of hairpins on a sequencing array, two-state fit, raised by 9.35 °C to match UV melts; conditions: sodium 0.088 M
How it was run: (§1)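 Cy3 fluorescence of library hairpins on a sequenced MiSeq flow cell, with annealed Cy3 and quencher oligos, was imaged in 50 mM Na-HEPES pH 8.0, 25 mM NaCl in 2.5 °C steps up to 60 °C. Signals were normalised to pre-quench Cy3 and to control variants. Melting temperature and folding enthalpy came from bootstrapped two-state fits, inverse-variance combined over four replicates. Fitted temperatures were raised by 9.35 °C to match UV melts.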

[2] = folding enthalpy; higher = less favourable; fluorescence melt of hairpins on a sequencing array, two-state fit; conditions: sodium 0.088 M
How it was run: as §1

GTGTCAGGAAACTAACAC ((((.((....)).))))
Tm [1]: 33.5 °C | folding enthalpy [2]: -20.3 kcal/mol

GTGTCAGGAAACTGACGC (.(((((....))))).)
Tm [1]: 55.4 °C | folding enthalpy [2]: -40.5 kcal/mol

GTGTCAGGAAACTGATAC ((.((((....)))).))
Tm [1]: 45.8 °C | folding enthalpy [2]: -29.4 kcal/mol

GTGTCAGGAAACTGATGC (..((((....))))..)
Tm [1]: 38.3 °C | folding enthalpy [2]: -21.1 kcal/mol

GTGTCAGGAAACTGGTAC ((..(((....)))..))
Tm [1]: 31.8 °C | folding enthalpy [2]: -17.6 kcal/mol

GTGTCCGAAAGGACCCAC ((((((....)))..)))
Tm [1]: 38.5 °C | folding enthalpy [2]: -8.57 kcal/mol

GTGTCCGGAAACAGACAC (((((.(....).)))))
Tm [1]: 44.9 °C | folding enthalpy [2]: -30.1 kcal/mol

GTGTCCGGAAACGGGCAC (((.(((....))).)))
Tm [1]: 62.4 °C | folding enthalpy [2]: -32.4 kcal/mol

GTGTCCTCGAAAGAGCAC (((..(((....))))))
Tm [1]: 36 °C | folding enthalpy [2]: -14.5 kcal/mol

GTGTCGGGAAACCAACAC ((((.((....)).))))
Tm [1]: 42.9 °C | folding enthalpy [2]: -33.7 kcal/mol

GTGTCGGGAAACCGACGC (.(((((....))))).)
Tm [1]: 60.5 °C | folding enthalpy [2]: -19.8 kcal/mol

GTGTCGGGAAACCGGTAC ((..(((....)))..))
Tm [1]: 37.6 °C | folding enthalpy [2]: -22.7 kcal/mol

GTGTCGGGAAACTGGCAC (((.(.(....).).)))
Tm [1]: 45.9 °C | folding enthalpy [2]: -29.2 kcal/mol

GTGTCTCGAAAGAGTCAC (((.(((....))).)))
Tm [1]: 49.4 °C | folding enthalpy [2]: -39.3 kcal/mol

GTGTCTGGAAACAGATAC ((.((((....)))).))
Tm [1]: 46.1 °C | folding enthalpy [2]: -37.9 kcal/mol

GTGTGACGAAAGTCCAC (((.(((....))))))
Tm [1]: 52.3 °C | folding enthalpy [2]: -40.2 kcal/mol

GTGTGAGGAAACTCACAC (((((((....)))))))
Tm [1]: 63.4 °C | folding enthalpy [2]: -49.1 kcal/mol

GTGTGATCGAAAGATCAC (((..(((....))))))
Tm [1]: 66.7 °C | folding enthalpy [2]: -14 kcal/mol

GTGTGCCGAAAGGCCAC (((.(((....))))))
Tm [1]: 63.8 °C | folding enthalpy [2]: -20.6 kcal/mol

GTGTGCGAAAGCAACCAC ((((((....)))..)))
Tm [1]: 38.8 °C | folding enthalpy [2]: -14.3 kcal/mol

GTGTGCGAAAGCAGCCAC ((((((....)))..)))
Tm [1]: 36.1 °C | folding enthalpy [2]: -13.4 kcal/mol

GTGTGCGAAAGCATCCAC ((((((....)))..)))
Tm [1]: 33.9 °C | folding enthalpy [2]: -11 kcal/mol

GTGTGCGGAAACGCGTAC ((..(((....)))..))
Tm [1]: 43.7 °C | folding enthalpy [2]: -16.3 kcal/mol

GTGTGCGGAAACGTACAC ((((.((....)).))))
Tm [1]: 56.2 °C | folding enthalpy [2]: -40.2 kcal/mol

GTGTGCGGAAACGTACGC (.((.((....)).)).)
Tm [1]: 48 °C | folding enthalpy [2]: -27.3 kcal/mol

GTGTGGCGAAAGCCCAC (((.(((....))))))
Tm [1]: 63 °C | folding enthalpy [2]: -18.6 kcal/mol

GTGTGGGGAAACCCGTAC ((..(((....)))..))
Tm [1]: 33.5 °C | folding enthalpy [2]: -20.8 kcal/mol

GTGTGGGGAAACTCACAC (((((.(....).)))))
Tm [1]: 52.3 °C | folding enthalpy [2]: -36.3 kcal/mol

GTGTGGGGAAACTCACGC (.(((.(....).))).)
Tm [1]: 44.7 °C | folding enthalpy [2]: -28 kcal/mol

GTGTGGGGAAACTCGCAC (((.(.(....).).)))
Tm [1]: 42.8 °C | folding enthalpy [2]: -29.9 kcal/mol

GTGTGTCGAAAGACCAC (((.(((....))))))
Tm [1]: 54.5 °C | folding enthalpy [2]: -28.9 kcal/mol

GTGTTACGAAAGTACAC (((.(((....))))))
Tm [1]: 47.9 °C | folding enthalpy [2]: -27 kcal/mol

GTGTTCGAAAGAACACAC ((((((....)))..)))
Tm [1]: 65 °C | folding enthalpy [2]: -11.8 kcal/mol

GTGTTCGAAAGAAGACAC ((((((....)))..)))
Tm [1]: 37.9 °C | folding enthalpy [2]: -20.8 kcal/mol

GTGTTCGAAAGAATCAC ((((((....))).)))
Tm [1]: 41.5 °C | folding enthalpy [2]: -28.2 kcal/mol

GTGTTGCGAAAGCAGCAC (((.(((....))).)))
Tm [1]: 64.3 °C | folding enthalpy [2]: -30.2 kcal/mol

GTGTTGGGAAACCAGCAC (((.(((....))).)))
Tm [1]: 51.4 °C | folding enthalpy [2]: -43.9 kcal/mol

GTGTTGGGAAACCGATAC ((.(.((....)).).))
Tm [1]: 33.3 °C | folding enthalpy [2]: -18.3 kcal/mol

GTGTTTACGAAAGTACAC (((..(((....))))))
Tm [1]: 36.7 °C | folding enthalpy [2]: -25 kcal/mol

GTGTTTCCGAAAGGACAC (((..(((....))))))
Tm [1]: 43.4 °C | folding enthalpy [2]: -23.4 kcal/mol

GTGTTTGAAAAAACAC ((((((....))))))
Tm [1]: 52.9 °C | folding enthalpy [2]: -38.4 kcal/mol

GTGTTTGGAAACAAATAC ((.((((....)))).))
Tm [1]: 41.2 °C | folding enthalpy [2]: -29 kcal/mol

GTGTTTGGAAACAAGCAC (((.(((....))).)))
Tm [1]: 46.6 °C | folding enthalpy [2]: -30.5 kcal/mol

GTGTTTTCGAAAGAACAC (((..(((....))))))
Tm [1]: 38.3 °C | folding enthalpy [2]: -32.9 kcal/mol

GTTAAAACGAAAGTTAAC (((..(((....))))))
Tm [1]: 26.3 °C | folding enthalpy [2]: -16.6 kcal/mol

GTTAACCGAAAGGTAAC (((.(((....))))))
Tm [1]: 40.8 °C | folding enthalpy [2]: -18.8 kcal/mol

GTTAACGAAAGTTAAC ((((((....))))))
Tm [1]: 56 °C | folding enthalpy [2]: -28.9 kcal/mol

GTTAAGGCGAAAGCCAAC (((..(((....))))))
Tm [1]: 32.8 °C | folding enthalpy [2]: -11 kcal/mol

GTTAATGAAAATTAAC ((((((....))))))
Tm [1]: 40.1 °C | folding enthalpy [2]: -25.9 kcal/mol

GTTAATGGAAACATTAAC (((((((....)))))))
Tm [1]: 49.4 °C | folding enthalpy [2]: -37.7 kcal/mol

GTTACACCGAAAGGTAAC (((..(((....))))))
Tm [1]: 31.8 °C | folding enthalpy [2]: -15.8 kcal/mol

GTTACACGAAAGTGAAC (((.(((....))))))
Tm [1]: 36.7 °C | folding enthalpy [2]: -15.8 kcal/mol

GTTACACGAAAGTGCAAC (((.(((....))).)))
Tm [1]: 44.7 °C | folding enthalpy [2]: -23.6 kcal/mol

GTTACAGAAATGTAAC ((((((....))))))
Tm [1]: 46.1 °C | folding enthalpy [2]: -33.4 kcal/mol

GTTACAGGAAACTGTAGC (.(((((....))))).)
Tm [1]: 38.9 °C | folding enthalpy [2]: -22.6 kcal/mol

GTTACAGGAAACTGTGAC ((.((((....)))).))
Tm [1]: 44.6 °C | folding enthalpy [2]: -30 kcal/mol

GTTACCGAAAGGTCAAC ((((((....))).)))
Tm [1]: 32.8 °C | folding enthalpy [2]: -13.4 kcal/mol

GTTACCGAAAGGTCGAAC ((((((....)))..)))
Tm [1]: 28.2 °C | folding enthalpy [2]: -9.83 kcal/mol

GTTACCGAAAGGTGAAC ((((((....))).)))
Tm [1]: 39.9 °C | folding enthalpy [2]: -14.8 kcal/mol

GTTACCGAAAGGTTGAAC ((((((....)))..)))
Tm [1]: 29.2 °C | folding enthalpy [2]: -12.8 kcal/mol

GTTACGGGAAACCGTAAC (((((((....)))))))
Tm [1]: 60.5 °C | folding enthalpy [2]: -46 kcal/mol

GTTACGGGAAACTGTAAC (((((.(....).)))))
Tm [1]: 45.6 °C | folding enthalpy [2]: -32.7 kcal/mol

GTTACGGGAAACTGTGAC ((.((.(....).)).))
Tm [1]: 32.5 °C | folding enthalpy [2]: -24.5 kcal/mol

GTTACTCGAAAGAGAAAC (((.(((....))).)))
Tm [1]: 41.9 °C | folding enthalpy [2]: -28.2 kcal/mol

GTTACTGGAAACAGTGAC ((.((((....)))).))
Tm [1]: 44.9 °C | folding enthalpy [2]: -27.6 kcal/mol

GTTAGACGAAAGTCGAAC (((.(((....))).)))
Tm [1]: 52.4 °C | folding enthalpy [2]: -23.5 kcal/mol

GTTAGAGCGAAAGCTAAC (((..(((....))))))
Tm [1]: 33.1 °C | folding enthalpy [2]: -14.6 kcal/mol

GTTAGCGAAAGCTAAAAC ((((((....)))..)))
Tm [1]: 33.4 °C | folding enthalpy [2]: -13.2 kcal/mol

GTTAGCGAAAGCTAAC ((((((....))))))
Tm [1]: 66.4 °C | folding enthalpy [2]: -28.2 kcal/mol

GTTAGCGGAAACGTTAAC ((((.((....)).))))
Tm [1]: 44.2 °C | folding enthalpy [2]: -28.8 kcal/mol

GTTAGTGGAAACACTAAC (((((((....)))))))
Tm [1]: 54.7 °C | folding enthalpy [2]: -46.1 kcal/mol

GTTAGTGGAAACATTAAC ((((.((....)).))))
Tm [1]: 32.5 °C | folding enthalpy [2]: -19.2 kcal/mol

GTTATAGCGAAAGCTAAC (((..(((....))))))
Tm [1]: 29.9 °C | folding enthalpy [2]: -14.3 kcal/mol

GTTATCGCGAAAGCGAAC (((..(((....))))))
Tm [1]: 29.8 °C | folding enthalpy [2]: -7.39 kcal/mol

GTTATCTCGAAAGAGAAC (((..(((....))))))
Tm [1]: 29.8 °C | folding enthalpy [2]: -11.8 kcal/mol

GTTATGCCGAAAGGCAAC (((..(((....))))))
Tm [1]: 33 °C | folding enthalpy [2]: -7.54 kcal/mol

GTTATGCGAAAGCAAAAC (((.(((....))).)))
Tm [1]: 41.2 °C | folding enthalpy [2]: -21 kcal/mol

GTTATGCGAAAGCACAAC (((.(((....))).)))
Tm [1]: 40.4 °C | folding enthalpy [2]: -20.3 kcal/mol

GTTATGGGAAACCATAAC (((((((....)))))))
Tm [1]: 54 °C | folding enthalpy [2]: -43.7 kcal/mol

GTTATGGGAAACTATAAC (((((.(....).)))))
Tm [1]: 34.6 °C | folding enthalpy [2]: -23.8 kcal/mol

GTTCAACGAAAGTTTAAC (((.(((....))).)))
Tm [1]: 35.2 °C | folding enthalpy [2]: -22.9 kcal/mol

GTTCACGAAAGTGAAC ((((((....))))))
Tm [1]: 68.4 °C | folding enthalpy [2]: -34.7 kcal/mol

GTTCACGAAAGTGCAAC ((((((....))).)))
Tm [1]: 37.8 °C | folding enthalpy [2]: -16.8 kcal/mol

GTTCACGAAAGTGGCAAC ((((((....)))..)))
Tm [1]: 31.4 °C | folding enthalpy [2]: -8.43 kcal/mol

GTTCACGAAAGTGTAAC ((((((....))).)))
Tm [1]: 38.7 °C | folding enthalpy [2]: -18.8 kcal/mol

GTTCACGAAAGTGTGAAC ((((((....)))..)))
Tm [1]: 47.3 °C | folding enthalpy [2]: -25.7 kcal/mol

GTTCAGCCGAAAGGCAAC (((..(((....))))))
Tm [1]: 31.4 °C | folding enthalpy [2]: -7.39 kcal/mol

GTTCAGGAAACTGAAC ((((((....))))))
Tm [1]: 53.8 °C | folding enthalpy [2]: -36.7 kcal/mol

GTTCAGGGAAACCCGAAC ((((.((....)).))))
Tm [1]: 42.3 °C | folding enthalpy [2]: -31.7 kcal/mol

GTTCCCCGAAAGGGAAC (((.(((....))))))
Tm [1]: 61.2 °C | folding enthalpy [2]: -29.6 kcal/mol

GTTCCCCGAAAGGGTAAC (((.(((....))).)))
Tm [1]: 40.9 °C | folding enthalpy [2]: -19.9 kcal/mol
